Dynein transport – blocks dynein driven cargo transport along microtubules; 3617.4 mouse cells, GR-EGFP nuclear translocation imaging; test concentration mostly 20 µM; stimulated with dexamethasone, 1 µM; stronger effect = lower value; z-score, hits read low; 220,000 tested, 0.47% active; AID 1381;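 active = plate z-score of nuclear minus cytoplasmic receptor signal below a set negative limit, without overly bright fluorescence or cell loss, cut at about -3.5 in these data, passing the limit was not always enough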;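 note: z-score of nuclear minus cytoplasmic ring GR-EGFP intensity difference per well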
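Buffer or medium: tet-free, stripped-serum medium; Also added: dexamethasone, 1.0 µM final; Technique: high-content fluorescence imaging after fixation; Times: 48 h induction, 1 h compound, 30 min dex at 37 °C; Read-out: per-cell GR-EGFP intensity, nucleus versus surrounding cytoplasmic ring, well-averaged.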
MT stabilizer – microtubule stabilizers in HeLa cells; HeLa tubulin immunostaining HCS, 24 h; share of cells brighter than vehicle mean+2SD; % tubulin-high responders, % at 10 µM; 200,000 tested, 0.83% active; AID 2205;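 active = plate Z-score above 3 for both tubulin-high and condensed-nucleus cell shares, with cell loss under 80%, at 10 µM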;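 note: anti alpha tubulin signal scored within the nucleus-defined area of each cell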
CHOP inhibitor – CHOP inhibition in unfolded protein response | CHO-K1 CHOP-promoter luciferase, tunicamycin-induced, 15-18 h | 220,000 tested, 3.8% active | AID 2732 | inhibition, % at 10 µM;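 active = compounds that reduced the stress-induced luciferase reporter signal by more than about 70% of percent inhibition, limit read from the data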;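 note: 0% = tunicamycin plus vehicle and 100% = wells without tunicamycin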
bCat nuc transl – modulators of beta-catenin nuclear translocation. HeLa beta-catenin nuclear translocation, immunofluorescence imaging. nuclear translocation activity, % at 5 µM. 190,000 tested, 0.3% active. AID 1665;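 active = nuclear translocation activity above 50% at 5 µM, with a well cell count of 50 or more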;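 note: per-cell ratio of nuclear to cytoplasmic median beta-catenin stain intensity; plate controls were DMSO negative control for no effect and GSK-3 inhibitor IX positive control for full effect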
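Test system: HeLa cells, endogenous beta-catenin; Compound: single 5 µM dose plus 0.02–20 µM confirmation series; Times: compound exposure 24 h at 37°C; Signal: fluorescence imaging of beta-catenin antibody stain plus DAPI; Read-out: % activation, nuclear-to-cytoplasmic median beta-catenin signal ratio per cell.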
Autophagy mod – autophagy modulation, high-content screen. 190,000 tested, 0.98% active. AID 463193. MEF GFP-LC3 puncta imaging; test concentration mostly 10 µM. calls only at 10 µM (by protocol);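 active = percentage of spot-positive cells more than 3 SD above its plate mean, without a fluorescence outlier flag or 80% toxicity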;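 note: spot-positive cell cutoff set from DMSO-treated cells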
Lmaj promast – inhibitors of Leishmania major promastigote growth; Leishmania major promastigotes, resazurin fluorescence viability; inhibition, % at 10 µM; 200,000 tested, 9% active; in the data active = inhibition above about 50%;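 note: promastigotes grown with compound for 44 hours at 28 °C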
Active calls of the source: *; i = inactive; . = no result shown; + = active, no number. Hits are enriched below; roughly 12% of the tested compounds scored in any of these assays.

SMILES	Dynein transport	MT stabilizer	CHOP inhibitor	bCat nuc transl	Autophagy mod	Lmaj promast
CCN(CC)C(=O)C1=C(C)NC(=O)NC1c1c(F)cccc1Cl (centres undefined)	0.64	1	10	0	i	3
CCOC(=O)c1c(C)nc2c(c1-c1ccccc1)C(=O)CC(C)(C)C2	0.12	1	10	.	i	8
COc1ccc(/C=C/C(=O)c2ccc(Cl)s2)cc1O	-3.8*	2	85*	.	i	92*
Cc1cccc(-n2nc([N+](=O)[O-])c(=NCc3cccnc3)n2O)c1	-1	4	-4	0	i	82*
Cn1c2c(c(=O)n(C)c1=O)NC1(N2)C(=O)Nc2ccccc21 (centres undefined)	-0.02	.	14	-4	.	.
CCOc1ccc2ncc(S(=O)(=O)c3ccccc3)c(N3CCC4(CC3)OCCO4)c2c1	0.02	2	28	.	i	86*
COC(=O)c1ccc(CNC(=O)COC(=O)C2CCC(C(C)(C)C)CC2)cc1 (centres undefined)	0.25	2	93*	-7	i	-3
Cc1onc(-c2ccccc2)c1C(=O)N1CCCN(C(=O)c2c(-c3ccccc3)noc2C)CC1	0.032	3	2	.	i	0
CCOC(=O)C1=c2/c(=C/c3ccccc3OC)c(N)c(C#N)n2C(=O)C(c2ccccc2OC)S1 (centres undefined)	0.11	2	22	.	+	-1
Cc1ccccc1-n1nnnc1SCC(=O)NCC1CCCO1 (centres undefined)	-0.88	8	-4	2	+	-1
CCOC(=O)C1=C(C)OC(N)=C(C#N)C1c1cc2cc(C)ccc2nc1N1CCCCC1 (centres undefined)	-1.5	4	32	-1	i	13
Cc1ccc(Nc2c(-c3ccccn3)nc3cccc(C)n23)cc1	-0.56	3	94*	.	i	101*
COc1ccc2cnn(-c3ccc(OC(F)(F)F)cc3)c(=O)c2c1OC	0.25	.	-14	-2	.	.
O=S(=O)(N/N=C\c1cccnc1)c1ccccc1	0.082	4	14	-3	i	-9
CCOC(=O)C1=C(C)NC(C)=C(C(=O)OCC)C1c1cn(-c2ccccc2)nc1-c1ccco1	-0.8	3	84*	-1	i	3
CCOC(=O)C1(CCc2ccccc2)CCN(C(=O)c2cc(C)nc(C)n2)CC1	3.2	2	17	-1	i	4
Cc1ccc(C2=Nc3ccc(Br)cc3C(c3ccncc3)=NN2)cc1	-0.46	2	31	0	i	85*
Cc1nn(C(=O)c2ccco2)c(C)c1Sc1ccccc1	0.098	1	93*	0	i	0
O=C(CN1CCN(S(=O)(=O)c2ccc(Br)cc2)CC1)N/N=C/c1ccc(Cl)c([N+](=O)[O-])c1	-1.2	13*	7	0	i	15
CC(/C=N/NC(=O)c1cc(C(C)(C)C)[nH]n1)=C\c1ccccc1	-0.038	21	76*	-1	i	3
COc1ccc(Cl)cc1NC(=O)CN(c1ccccc1)S(=O)(=O)N(C)C	0.016	3	5	-2	i	100*
CC1CCCN(C2=C(NS(=O)(=O)c3ccc(Cl)cc3)C(=O)c3ccccc3C2=O)C1 (centres undefined)	-0.12	4	45	2	i	56*
Cc1cc(C)c(C(=O)COC(=O)c2ccc([N+](=O)[O-])o2)cc1C	-1.3	2	44	-1	i	-2
CCOC(=O)C1=C(CN2CCCCCC2)NC(=O)NC1c1ccc2c(c1)OCO2 (centres undefined)	0.27	3	-4	-1	i	6
CCN(CC)S(=O)(=O)c1cc(C(=O)NCCN2CCOCC2)ccc1Cl	0.35	8	8	-1	i	6
SMILES	Dynein transport	MT stabilizer	CHOP inhibitor	bCat nuc transl	Autophagy mod	Lmaj promast
CC1(C)CC(=O)C2=C(C1)N(c1ccc(F)cc1)C(=O)CC2c1ccsc1 (centres undefined)	0.19	6	-18	.	i	0
COc1ccc(Cl)cc1Nc1nc(-c2sc(NC(=O)c3ccccc3)nc2C)cs1	-0.27	24	12	.	i	41
CN(Cc1cnccn1)Cc1cn(Cc2ccccc2)nc1-c1ccc2c(c1)OCO2	1.4	4	17	1	i	5
CC(C)(C)NC(=S)NCc1ccc2c(c1)OCO2	-0.46	2	12	-1	i	56*
Cn1c(-c2ccccn2)[n+](C)c2ccccc21	-0.87	3	1	0	i	-1
Fc1ccccc1CSc1ncnc2sc3c(c12)CCCC3	-0.2	3	41	0	i	7
O=C(NC(=S)NCCN1CCOCC1)c1ccc(Cl)cc1	-0.49	1	18	0	i	-2
O=C(Nc1ccc(F)c(Cl)c1)Nc1ccc(Cl)cn1	-0.85	2	81*	0	i	-2
CCC(C)c1ccccc1OCCn1ccnc1 (centres undefined)	-0.27	2	11	2	i	69*
Cc1cc(-c2csc(N)n2)c(C)n1C	-0.59	1	26	.	i	6
O=C(NC1CCS(=O)(=O)C1)c1cc(-c2ccccc2)nc2ccccc12 (centres undefined)	0.87	5	21	-1	i	12
Cc1ccc(-c2nn3c(C)nnc3c3ccccc23)cc1S(=O)(=O)NC(C)c1ccccc1 (centres undefined)	0.11	7	-11	-1	i	99*
CC(=O)c1c(C)[nH]c(C(=O)COc2cc(C)ccc2C(C)C)c1C	-0.77	4	83*	.	i	13
Cc1ccc(Cl)cc1N1CCN(C(=O)c2cc3c(=O)[nH]c4ccccc4c3n2C)CC1	0.055	8	94*	-1	i	32
COCCN1C=C(C(=O)OC)C(c2ccccc2Cl)C(C(=O)OC)=C1	0.54	2	-12	-1	i	1
CC(C)(C)c1csc(NC(=O)Nc2ccccc2)n1	-0.44	3	76*	0	i	1
N#CC1CC(c2ccccc2)Nc2cc(Cl)ccc2N1 (centres undefined)	0.16	.	-11	0	.	.
CC(C)Nc1ncnc2ccc(Br)cc12	1.4	2	79*	0	i	43
c1ccc(COc2ccccc2CNC23CC4CC(CC(C4)C2)C3)cc1	-0.85	2	-32	0	i	71*
CCN(CC)S(=O)(=O)c1ccc(N2CCCCC2)c(C(=O)Nc2ccccc2N2CCOCC2)c1	1.3	2	-1	0	i	40
Cc1nn(-c2ccccc2)c(N2CCCC2)c1/C=N/NC(=O)c1ccccc1O	0.62	2	15	2	i	6
O=C(Nc1ccc(CN2CCOCC2)cc1)c1ccc(-c2ccc(Cl)cc2Cl)o1	-0.36	1	49	-1	i	74*
CCCCCC1CCC(c2n[nH]c(=S)n2C)CC1 (centres undefined)	0.73	1	95*	-1	i	10

Screens as filed in PubChem BioAssay.
